Test results: article PMC10512781 (Journal of medicinal chemistry, 2022)
Entries after “also recorded” stand apart in the source; their conditions may differ. Read-outs that look alike come from different tables or passages of the source.

Key:
[1] = tested on: p21 protein in L3.6pl cells; test: Western blot, p21 protein level; format: cell-based, human; settings: 24 h
Method in brief: (§1)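 L3.6pl cells (400,000 in 2 mL RPMI 1640, 10% FBS, 1% antibiotic–antimycotic) held overnight at 37 °C, 5% CO2, then treated 24 h with test compound or DMSO. Lysed in RIPA with protease and phosphatase inhibitors. Membranes blocked in 5% skim milk/PBST for 1 h, primary antibody overnight at 4 °C (c-Myc 1:1000, FUBP1 1:1000, p21 1:100, GAPDH 1:40,000), secondary 1 h, chemiluminescence on X-ray film. Repeated at least three times.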

[2] = tested on: c-Myc protein in L3.6pl cells; test: Western blot, c-Myc protein level; format: cell-based, human; settings: 24 h
Method in brief: as §1

[3] = tested on: CHO cells; settings: at 1 mM; cited from earlier work
[4] = tested on: human pancreatic cancer cell lines; settings: at 300 μM; cited from earlier work
[5] = tested on: CHO-K1 cells; test: Cytotoxicity assay; format: cell-based, Chinese hamster; settings: CHO-K1, 384-well; maximum tolerated concentration (≥90% relative growth)
[6] = tested on: FUBP1; settings: NMR study; cited from earlier work
[7] = tested on: CHO-K1 cells; test: 48 h growth inhibition by assay reagents; format: cell-based, Chinese hamster; settings: read-out: 48 h CHO-K1 IC50; CHO-K1, 48 h
[8] = tested on: polyamine import in L3.6pl cells; test: Radiolabeled spermidine; format: cell-based, human; settings: for basal 3H-Spd uptake: 24 h treatment prior to 3H-Spd for 15 min; for 3H-Spd import in combination with DFMO vs DFMO-only: 72 h with DFMO + compound prior to 3H-Spd for 15 min
Method in brief: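 L3.6pl cells pretreated 24 h with test compound, then exposed to 3H-spermidine for 15 min. Radioactive counts normalised to lysate protein measured by BCA assay. Triplicate conditions; reported as pmol 3H-Spd/μg protein ± standard deviation.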

[9] = tested on: L3.6pl pancreatic cancer cells; settings: DFMO 8 mM, 48 h, cited from earlier work
[10] = tested on: FUBP1 protein in L3.6pl cells; test: Western blot, FUBP1 protein level; format: cell-based, human; settings: 24 h
Method in brief: as §1

[11] = tested on: native polyamine levels in L3.6pl cells; test: Intracellular polyamine quantitation by HPLC; format: cell-based, human; settings: 60 μM, 24 h, vs vehicle (0.6% DMSO)
Method in brief: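 Polyamines measured by HPLC. L3.6pl cells seeded at 100,000 cells/mL in RPMI 1640 with 250 μM aminoguanidine and held overnight at 37 °C, 5% CO2. Next day treated with test compound (60 μM) or 0.6% DMSO vehicle for 24 h at 37 °C, then intracellular native polyamines quantified.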

[12] = molecular target: T1, GST-FUBP1 (KH3-KH4) binding to FUSE oligo (Oligo-KH4) (Homo sapiens, UniProt Q96AE4); test: Gel shift assay; settings: 30 and 60 μM vs DMSO control
T1 sequence (Q96AE4 278-447 limits assumed): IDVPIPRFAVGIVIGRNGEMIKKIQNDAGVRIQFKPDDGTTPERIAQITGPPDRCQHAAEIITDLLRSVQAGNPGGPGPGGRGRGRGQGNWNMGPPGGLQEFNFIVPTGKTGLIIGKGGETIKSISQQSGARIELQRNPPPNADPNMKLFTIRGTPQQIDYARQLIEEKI

[13] = tested on: p21 mRNA in L3.6pl cells; test: qRT-PCR, p21 mRNA; format: cell-based, human; settings: 24 h, qRT-PCR vs matched vehicle control
Method in brief: (§2)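 For qRT-PCR, L3.6pl cells (400,000) in RPMI 1640 with 10% FBS and 1% antibiotic–antimycotic were seeded in 6-well dishes and held overnight at 37 °C, 5% CO2. Next day they were treated with test compound or DMSO vehicle at 37 °C, then mRNA was measured by quantitative real-time PCR.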

[14] = molecular target: T2, FUBP1 binding to the FUSE c-myc promoter region in L3.6pl cells (Homo sapiens, UniProt Q96AE4); test: Chromatin immunoprecipitation; format: cell-based; settings: 60 μM, 24 h, vs untreated
T2 sequence (Q96AE4 1-644): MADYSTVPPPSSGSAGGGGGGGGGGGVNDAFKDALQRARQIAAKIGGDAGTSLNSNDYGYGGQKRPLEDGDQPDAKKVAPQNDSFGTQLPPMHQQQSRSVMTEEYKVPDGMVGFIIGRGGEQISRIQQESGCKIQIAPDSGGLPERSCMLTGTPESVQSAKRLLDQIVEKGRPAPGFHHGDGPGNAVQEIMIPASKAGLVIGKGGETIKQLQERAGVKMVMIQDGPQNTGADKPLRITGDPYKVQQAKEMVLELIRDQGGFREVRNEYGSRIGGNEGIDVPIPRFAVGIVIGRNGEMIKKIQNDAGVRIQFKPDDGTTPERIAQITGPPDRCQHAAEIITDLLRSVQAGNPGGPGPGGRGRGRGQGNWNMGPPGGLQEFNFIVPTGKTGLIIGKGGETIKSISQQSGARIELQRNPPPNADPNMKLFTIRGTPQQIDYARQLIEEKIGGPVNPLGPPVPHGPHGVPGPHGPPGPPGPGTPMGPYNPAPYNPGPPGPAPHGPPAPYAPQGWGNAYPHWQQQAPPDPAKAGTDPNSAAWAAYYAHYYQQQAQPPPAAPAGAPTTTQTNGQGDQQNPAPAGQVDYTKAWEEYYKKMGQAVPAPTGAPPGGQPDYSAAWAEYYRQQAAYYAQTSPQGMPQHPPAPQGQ
Method in brief: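 L3.6pl cells seeded at 300,000 cells/mL in RPMI 1640 with 10% FBS and 1% antibiotic–antimycotic, then held overnight at 37 °C, 5% CO2. Treated 24 h with test compound (60 μM) or 0.6% DMSO, then fixed in 1% formalin for 10 min. Sonicated chromatin (20–25 μg) was precleared and immunoprecipitated overnight at 4 °C with FUBP1 antibody, with H4Ac and rabbit IgG controls. Samples were de-crosslinked overnight at 65 °C, and FUSE c-Myc DNA measured by q-PCR. Mean fold change ± S.E.M., n = 2.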

[15] = tested on: c-Myc mRNA in L3.6pl cells; test: qRT-PCR, c-Myc mRNA; format: cell-based, human; settings: 24 h, qRT-PCR vs matched vehicle control
Method in brief: as §2

COc1ccccc1C(=O)Nc1ccc(N2CCC(Oc3ccccc3)CC2)cc1C(=O)O [Compound 63, 2-(2-Methoxybenzamido)-5-(4-phenoxypiperidin-1-yl)benzoic Acid]
p21 protein expression [1]: increased p21 protein levels
c-Myc protein expression [2]: reduced c-Myc

N=C(N)NN [AG, aminoguanidine]
toxicity [3]: not toxic
toxicity [4]: not toxic

COc1ccccc1C(=O)Nc1ccc(N2CCN(Cc3ccccn3)CC2)cc1C(=O)O [Compound 54, 2-(2-Methoxybenzamido)-5-(4-(pyridin-2-ylmethyl)piperazin-1-yl)benzoic Acid]
Cytotoxicity MTC [5]: > 40 µM

Nc1ccccc1C(=O)O [anthranilic acid]
binding to FUBP1 [6]: very low affinity

NCCCCNCCCCNCc1c2ccccc2cc2ccccc12 [Ant44, N^1-(9-anthracenylmethyl)-homospermidine]
IC50 [7]: 2000 nM

CNCCCCNCCCCNCc1cc(CNCCCCNCCCCNC)cc(CNCCCCNCCCCNC)c1.Cl.Cl.Cl.Cl.Cl.Cl.Cl.Cl.Cl [Compound 5]
basal 3H-Spd uptake [8]: blocked significant spermidine uptake
3H-Spd import in combination with DFMO vs DFMO-only [8]: statistically significant reduction in ^3H-Spd import

NCCC[C@](N)(C(=O)O)C(F)F [DFMO, difluoromethylornithine]
relative growth (compared to an untreated control) ([9]; with rescuing spermidine 1 μM): 103%
intracellular putrescine ([9]; with spermidine 1 μM): no detectable intracellular putrescine
intracellular spermidine ([9]; with spermidine 1 μM): 6.4 nmol/mg protein
intracellular spermine ([9]; with spermidine 1 μM): 17.4 nmol spermine/mg protein
intracellular putrescine [9]: no detectable intracellular putrescine
intracellular spermidine [9]: 2.1 nmol/mg protein
intracellular spermine [9]: 18.6 nmol spermine/mg protein
relative growth (compared to an untreated control) [9]: 64%

COc1ccc(C(=O)Nc2ccc(N3CCN(c4cc(Cl)ccc4C)CC3)cc2C(=O)O)cc1 [Compound 9, 5-[4-(5-Chloro-2-methyl-phenyl)-piperazin-1-yl]-2-(4-methoxybenzoylamino)-benzoic Acid]
basal 3H-Spd uptake [8]: did not block the uptake of ^3H-Spd
3H-Spd import in combination with DFMO vs DFMO-only [8]: did not significantly inhibit ^3H-Spd import
FUBP1 protein levels [10]: did not affect FUBP1 protein levels
intracellular polyamine levels [11]: significantly lower polyamine levels
FUBP1 (KH3-KH4)-FUSE DNA bound complex [12]: dose-dependent decrease
p21 mRNA level [13]: increased for p21
p21 protein expression [1]: increased p21 protein expression in a dose-dependent manner; also recorded: superior in terms of inducing p21
FUSE c-Myc DNA pulled down with FUBP1 antibody [14]: reduced levels of c-Myc FUSE DNA
c-Myc protein expression [2]: reduced c-Myc protein expression
c-Myc mRNA level [15]: significantly decreased for c-Myc
